Laboratory results: ChEMBL document CHEMBL4024784, “Structure-Based Design, Synthesis, and In Vivo Antinociceptive Effects of Selective A1 Adenosine Receptor Agonists” (J Med Chem, 2018)
Calls of active or inactive are those of the source. The rule behind the calls is not given here.

Columns and labels:
[1] = biological target: T1, Adenosine receptor A2b (Homo sapiens, UniProt P29275); assay: Agonist activity at recombinant human adenosine A2B receptor expressed in CHO cell membranes assessed as stimulation of adenylyl cyclase activity in presence of […]; type: functional, cell-based
T1 sequence (P29275 whole entry): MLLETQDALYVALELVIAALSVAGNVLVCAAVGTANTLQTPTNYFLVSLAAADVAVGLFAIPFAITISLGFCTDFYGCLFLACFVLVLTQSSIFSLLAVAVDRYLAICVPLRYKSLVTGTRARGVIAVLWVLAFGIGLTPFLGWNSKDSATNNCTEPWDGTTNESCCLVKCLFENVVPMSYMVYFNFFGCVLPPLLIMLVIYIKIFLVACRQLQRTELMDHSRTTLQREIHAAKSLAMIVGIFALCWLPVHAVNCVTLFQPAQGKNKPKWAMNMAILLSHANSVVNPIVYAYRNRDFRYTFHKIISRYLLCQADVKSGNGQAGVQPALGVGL
Outline: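 A2B potency from stimulation of adenylyl cyclase in crude CHO membranes (single high-speed centrifugation, resuspended in 50 mM Tris/HCl pH 7.4, used immediately); EC50 derived. Where only partial agonism was seen, efficacy was compared to 100 µM NECA as full agonist. Geometric means, 95% CI, duplicates, n ≥ 3.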

[2] = biological target: T2, Adenosine receptor A1 (Homo sapiens, UniProt P30542); assay: Displacement of [3H]CCPA from recombinant human adenosine A1 receptor expressed in CHO cell membranes after 3 hrs
T2 sequence (P30542 whole entry): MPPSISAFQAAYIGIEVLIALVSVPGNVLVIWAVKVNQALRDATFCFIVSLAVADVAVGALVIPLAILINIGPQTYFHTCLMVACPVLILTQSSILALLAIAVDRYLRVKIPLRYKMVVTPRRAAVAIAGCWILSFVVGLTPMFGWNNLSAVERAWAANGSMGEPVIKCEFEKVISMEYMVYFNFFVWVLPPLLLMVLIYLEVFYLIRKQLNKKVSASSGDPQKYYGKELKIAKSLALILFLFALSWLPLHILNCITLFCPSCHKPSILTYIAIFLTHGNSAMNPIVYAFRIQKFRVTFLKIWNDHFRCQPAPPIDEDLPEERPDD
Outline: (§1)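 Competition binding on CHO membranes stably expressing the human subtype (two-step 1,000 x g then 100,000 x g centrifugation, stored -80°C). Radioligands: 1 nM [3H]CCPA (A1), 10 nM [3H]NECA (A2A), 1 nM [3H]HEMADO (A3). Nonspecific binding: 1 mM theophylline (A1) or 100 µM R-PIA (A2A, A3). Ki from competition curves; geometric means with 95% CI, duplicates, n ≥ 3.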

[3] = biological target: T3, Adenosine receptor A1 (Homo sapiens) (UniProt P30542); assay: Agonist activity at recombinant human adenosine A1 receptor expressed in CHO cell membranes assessed as inhibition of forskolin-stimulated adenylyl cyclase activity in presence of […] relative to CCPA
T3 sequence (whole entry): T2 sequence (P30542 whole entry)

[4] = system: Mus musculus; assay: Antinociceptive activity in C57BL/6 mouse assessed as reduction in early phase of tonic pain at 2 mg/kg, ip administered 10 mins prior to formalin challenge measured after 7 mins; type: functional, organism-based
Outline: (§2)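 Adult male C57BL/6 mice (25-30 g), acclimatized 30 min in test chamber. Compound or vehicle (10% DMSO in 0.9% NaCl) given i.p. 10 min before 30 µL 1.25% formalin s.c. into dorsal hind paw; DPCPX 1 mg/kg i.p. where co-given. Blinded observers recorded paw lifting/licking time every 5 min for 60 min; early phase 0-7 min, late phase 15-60 min. 8-10 mice/group, mean ± SEM.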

[5] = system: Mus musculus; assay: Antinociceptive activity in C57BL/6 mouse assessed as reduction in early phase of tonic pain at 4 mg/kg, ip administered 10 mins prior to formalin challenge measured after 7 mins; type: functional, organism-based; outline: as §2
[6] = system: Mus musculus; assay: Antinociceptive activity in C57BL/6 mouse assessed as reduction in prolonged phase of tonic pain at 4 mg/kg, ip administered 10 mins prior to formalin challenge measured after 60 mins in presence of A1AR antagonist DPCPX; type: functional, organism-based; outline: as §2
[7] = biological target: Adenosine receptor A2a (Homo sapiens, UniProt P29274); assay: Displacement of [3H]NECA from recombinant human adenosine A2A receptor expressed in CHO cell membranes after 3 hrs; outline: as §1
[8] = biological target: T4, Adenosine receptor A3 (Homo sapiens, UniProt P0DMS8); assay: Displacement of [3H]HEMADO from recombinant human adenosine A3 receptor expressed in CHO cell membranes after 3 hrs; outline: as §1
T4 sequence (P0DMS8 whole entry): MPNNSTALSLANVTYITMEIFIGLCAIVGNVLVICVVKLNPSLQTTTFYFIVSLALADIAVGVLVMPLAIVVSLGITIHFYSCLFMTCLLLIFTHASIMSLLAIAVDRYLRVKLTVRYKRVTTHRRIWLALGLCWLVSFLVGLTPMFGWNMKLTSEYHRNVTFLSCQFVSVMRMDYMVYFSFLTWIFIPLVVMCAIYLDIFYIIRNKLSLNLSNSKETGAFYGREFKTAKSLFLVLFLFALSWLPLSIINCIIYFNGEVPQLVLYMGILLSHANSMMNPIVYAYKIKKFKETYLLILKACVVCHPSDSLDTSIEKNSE

[9] = biological target: T2, Adenosine receptor A1; assay: Agonist activity at recombinant human adenosine A1 receptor expressed in CHO cell membranes assessed as inhibition of forskolin-stimulated adenylyl cyclase activity in presence of […]
[10] = system: Mus musculus; assay: Antinociceptive activity in C57BL/6 mouse assessed as reduction in early phase of tonic pain at 4 mg/kg, ip administered 10 mins prior to formalin challenge measured after 7 mins in presence of A1AR antagonist DPCPX; type: functional, organism-based; outline: as §2
[11] = biological target: Adenosine receptors; A1 & A3 (Homo sapiens) (UniProt P30542+P0DMS8); assay: Selectivity ratio of Ki for recombinant human adenosine A3 receptor to Ki for recombinant human adenosine A1 receptor
Outline: (§3)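 Ratios computed from Ki values obtained by competition binding in human receptor-transfected CHO membranes: [3H]CCPA 1 nM (A1), [3H]NECA 10 nM (A2A), [3H]HEMADO 1 nM (A3).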

[12] = system: Mus musculus; assay: Antinociceptive activity in C57BL/6 mouse assessed as reduction in prolonged phase of tonic pain at 4 mg/kg, ip administered 10 mins prior to formalin challenge measured after 60 mins; type: functional, organism-based; outline: as §2
[13] = species on record: Homo sapiens; assay: Selectivity ratio of Ki for recombinant human adenosine A2A receptor to Ki for recombinant human adenosine A1 receptor; outline: as §3
[14] = system: Mus musculus; assay: Antinociceptive activity in ip dosed C57BL/6 mouse assessed as reduction in prolonged phase of tonic pain administered 10 mins prior to formalin challenge measured after 60 mins; type: functional, organism-based; outline: as §2
[15] = system: Mus musculus; assay: Antinociceptive activity in C57BL/6 mouse assessed as reduction in prolonged phase of tonic pain at 2 mg/kg, ip administered 10 mins prior to formalin challenge measured after 60 mins in presence of A1AR antagonist DPCPX; type: functional, organism-based; outline: as §2
[16] = biological target: T4, Adenosine receptor A3; assay: Antagonist activity at recombinant human adenosine A3 receptor expressed in CHO cell membranes assessed as inhibition of forskolin-stimulated adenylyl cyclase in presence of […]; type: functional, cell-based
Outline: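 hA3-CHO membranes (one high-speed spin, 50 mM Tris/HCl pH 7.4, used fresh) tested for reversal of NECA-induced inhibition of forskolin-stimulated adenylyl cyclase. NECA served as reference agonist. Points in duplicate, at least 3 independent experiments.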

Chain of Adenosine receptor A2a (P29274 whole entry): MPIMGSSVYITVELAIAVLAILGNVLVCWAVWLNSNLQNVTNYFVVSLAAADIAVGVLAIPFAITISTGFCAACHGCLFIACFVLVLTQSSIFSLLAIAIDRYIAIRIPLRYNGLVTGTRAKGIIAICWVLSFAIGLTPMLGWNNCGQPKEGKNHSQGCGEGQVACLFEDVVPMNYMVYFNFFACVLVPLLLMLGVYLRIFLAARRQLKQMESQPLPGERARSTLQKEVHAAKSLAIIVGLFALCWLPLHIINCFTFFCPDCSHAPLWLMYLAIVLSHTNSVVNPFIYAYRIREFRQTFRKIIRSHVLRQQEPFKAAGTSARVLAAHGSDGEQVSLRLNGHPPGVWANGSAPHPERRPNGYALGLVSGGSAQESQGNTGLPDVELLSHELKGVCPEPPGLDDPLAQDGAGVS

O[C@@H]1[C@H](O)[C@@H](CCl)O[C@H]1n1cnc2c(N[C@@H]3CCOC3)ncnc21
EC50 [1]: 12.8 µM | Ki [2]: 1.89 nM | Efficacy [3]: > 90% | Activity [4]: Active | Activity [5]: Active | Activity [6]: inactive | Ki [7]: 10.4 µM | Ki [8]: 1200 nM | EC50 [9]: 140 nM | Activity [10]: inactive | Ratio Ki [11]: 635 | Activity [12]: Active | Ratio Ki [13]: 5500

O[C@@H]1[C@H](O)[C@@H](CCl)O[C@H]1n1cnc2c(Nc3ccc(Cl)cc3F)nc(Cl)nc21
EC50 [1]: > 60 µM | Ki [2]: 11.2 nM | Ki [7]: 1.96 µM | Ki [8]: 232 nM | Ratio Ki [11]: 21 | Ratio Ki [13]: 175

Cc1cc(C)n(C[C@H]2O[C@@H](n3cnc4c(N[C@@H]5CCOC5)nc(Cl)nc43)[C@H](O)[C@@H]2O)n1
EC50 [1]: > 60 µM | Ki [2]: 438 nM | Ki [7]: 11.9 µM | Ki [8]: 996 nM | Ratio Ki [11]: 2.3 | Ratio Ki [13]: 27

Cc1cc(C)n(C[C@H]2O[C@@H](n3cnc4c(NC5CC6CCC5C6)nc(Cl)nc43)[C@H](O)[C@@H]2O)n1 (mixture of isomers)
EC50 [1]: > 30 µM | Ki [2]: 4.35 nM | Efficacy [3]: > 90% | Ki [7]: 9.43 µM | Ki [8]: 1450 nM | Activity [14]: Dose-dependent effect | EC50 [9]: 134 nM | Ratio Ki [11]: 333 | Ratio Ki [13]: 2170

Cc1cc(C)n(C[C@H]2O[C@@H](n3cnc4c(N[C@@H]5CCOC5)ncnc43)[C@H](O)[C@@H]2O)n1
EC50 [1]: > 60 µM | Ki [2]: 491 nM | Ki [7]: 28.6 µM | Ki [8]: 5280 nM | Ratio Ki [11]: 11 | Ratio Ki [13]: 58

Cc1cc(C)n(C[C@H]2O[C@@H](n3cnc4c(Nc5ccc(Cl)cc5F)ncnc43)[C@H](O)[C@@H]2O)n1
EC50 [1]: > 60 µM | Ki [2]: 158 nM | Ki [7]: 6.83 µM | Ki [8]: 2730 nM | Ratio Ki [11]: 17 | Ratio Ki [13]: 43

O[C@@H]1[C@H](O)[C@@H](CCl)O[C@H]1n1cnc2c(N[C@@H]3CCOC3)nc(Cl)nc21
Activity [15]: inactive | EC50 [1]: 20 µM | Ki [2]: 3.5 nM | Efficacy [3]: > 90% | Ki [7]: 8.68 µM | Ki [8]: 1100 nM | Activity [14]: Dose-dependent effect | EC50 [9]: 54.2 nM | Ratio Ki [11]: 314 | Ratio Ki [13]: 2480

O[C@@H]1[C@H](O)[C@@H](CCl)O[C@H]1n1cnc2c(Nc3ccc(Cl)cc3F)ncnc21
EC50 [1]: 3.74 µM | Ki [2]: 1.87 nM | Efficacy [3]: > 90% | Ki [7]: 1.36 µM | Ki [8]: 136 nM | IC50 [16]: 4140 nM | EC50 [9]: 56 nM | Ratio Ki [11]: 73 | Ratio Ki [13]: 727

Cc1cc(C)n(C[C@H]2O[C@@H](n3cnc4c(Nc5ccc(Cl)cc5F)nc(Cl)nc43)[C@H](O)[C@@H]2O)n1
EC50 [1]: > 60 µM | Ki [2]: 139 nM | Efficacy [3]: > 90% | Ki [7]: > 100 µM | Ki [8]: 139 nM | IC50 [16]: 701 nM | EC50 [9]: 5570 nM | Ratio Ki [11]: 1 | Ratio Ki [13]: > 719

Cc1cc(C)n(C[C@H]2O[C@@H](n3cnc4c(NC5CC6CCC5C6)ncnc43)[C@H](O)[C@@H]2O)n1 (mixture of isomers)
EC50 [1]: > 30 µM | Ki [2]: 25.6 nM | Ki [7]: 19.6 µM | Ki [8]: 5450 nM | Ratio Ki [11]: 213 | Ratio Ki [13]: 765

Cc1cc(C)n(C[C@H]2O[C@@H](n3cnc4c(NC5CCCC5)nc(Cl)nc43)[C@H](O)[C@@H]2O)n1
EC50 [1]: > 30 µM | Ki [2]: 18.6 nM | Efficacy [3]: > 90% | Ki [7]: 10.2 µM | Ki [8]: 343 nM | IC50 [16]: 1910 nM | EC50 [9]: 541 nM | Ratio Ki [11]: 18 | Ratio Ki [13]: 548

Cc1cc(C)n(C[C@H]2O[C@@H](n3cnc4c(NC5CCCC5)ncnc43)[C@H](O)[C@@H]2O)n1
EC50 [1]: > 60 µM | Ki [2]: 115 nM | Ki [7]: 14.5 µM | Ki [8]: 5640 nM | Ratio Ki [11]: 49 | Ratio Ki [13]: 126
